RGS4 block: inhibitors of human RGS4 | HEK293 M3R/RGS4 inducible, Fluo-4 calcium flux; active compounds read high; triggered by carbachol at its EC20 | B-score at 10 µM | hit rate 0.45% among 310,000 | AID 463165;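 active = B-score, a plate-corrected calcium signal, over three deviations above library mean, with baseline fluorescence within five deviations of library mean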;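 also: RGS4 expression induced by doxycycline in cells with stable M3 receptor; B-score is computed from the integrated fluorescence ratio over baseline after carbachol; higher B-score means a larger calcium signal and so more RGS4 inhibition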
Target sequence (P49798 whole entry, looked up): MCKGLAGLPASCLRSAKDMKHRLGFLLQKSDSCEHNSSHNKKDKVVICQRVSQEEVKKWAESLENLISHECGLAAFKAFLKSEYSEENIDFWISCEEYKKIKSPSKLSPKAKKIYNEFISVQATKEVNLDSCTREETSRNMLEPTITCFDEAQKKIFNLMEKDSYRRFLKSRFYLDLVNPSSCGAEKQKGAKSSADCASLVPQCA
MrgX1 ag: human MrgX1 receptor agonism, primary screen. MrgX1-HEK293 cells, Fluo-4 calcium fluorescence, agonist mode; active compounds read high. B-score at 10 µM. hit rate 0.44% among 310,000;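 active = calcium response B-score plate-corrected fluorescence ratio at least 3 library SD, with starting fluorescence B-score inside 5 SD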
Target sequence (Q96LB2 whole entry, looked up): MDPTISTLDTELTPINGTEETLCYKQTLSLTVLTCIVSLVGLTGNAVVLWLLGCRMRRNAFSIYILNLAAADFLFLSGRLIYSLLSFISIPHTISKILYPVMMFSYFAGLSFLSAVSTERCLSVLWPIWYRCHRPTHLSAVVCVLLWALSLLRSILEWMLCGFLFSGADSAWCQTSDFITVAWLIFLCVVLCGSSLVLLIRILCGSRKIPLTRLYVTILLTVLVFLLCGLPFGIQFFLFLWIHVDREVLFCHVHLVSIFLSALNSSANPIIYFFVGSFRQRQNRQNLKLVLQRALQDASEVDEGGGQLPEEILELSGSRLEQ
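Test system: HEK293 cells stably expressing human MrgX1 receptor; Input: fifteen thousand cells per well; Dosing: compound delivered in addition one of three; Schedule: overnight seeding, then 1 h dark dye loading; Technique: Fluo-4 NW calcium fluorescence; Measure: B-scored fluorescence response ratio; Controls: positive and negative controls per plate.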
MrgX1 PAM: human MrgX1 positive allosteric modulation, primary screen; Q96LB2; MrgX1-HEK293, Fluo-4 calcium flux, FDSS; active compounds read high; hit rate 0.63% among 310,000; B-score at 10 µM;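 active = plate-corrected calcium response at least 3 library SD above typical, normal starting fluorescence, not activating the receptor alone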;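 also: compound read alongside a low EC10 to EC30 dose of BAM8-22 agonist; peak minus trough fluorescence over baseline measured at the second addition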
MrgX1 antag: human MrgX1 receptor antagonism, primary screen | B-score at 10 µM | Q96LB2 | MRGX1-HEK293 calcium flux, Fluo-4, BAM8-22 antagonism; active compounds read low | hit rate 1.3% among 310,000;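 active = calcium-response B-score plate-corrected more than 3 library SD below zero, starting fluorescence within 5 deviations, no agonist response on first addition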;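 also: peak minus trough fluorescence over baseline after final BAM8-22 challenge near maximal dose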
RGS4 pot: potentiators or activators of RGS4 | HEK293 M3R/inducible RGS4, carbachol calcium flux Fluo4; active compounds read low | hit rate 0.92% among 310,000 | B-score at 10 µM;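 active = B-score of the integrated calcium signal more than 4 SD below the library mean, with starting fluorescence not abnormally high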;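 also: negative B-score means reduced calcium response which marks RGS4 activation or potentiation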
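Also added: carbachol at ECmax as muscarinic agonist stimulus; Assay system: HEK293 cells with stable M3R and inducible RGS4; Timing: overnight RGS4 induction, 30 min dye load 37 °C, 20 min compound RT; Measured by: Fluo4-AM (2 µM) calcium-flux fluorescence, kinetic read.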
MrgX1 PAM conf: confirmation of human MrgX1 receptor positive allosteric modulators; hit rate 13% among 1,200; shares compounds with MrgX1 PAM; MrgX1-HEK293, Fluo-4 calcium fluorescence, FDSS; activation (ratio percentage), % at 10 µM;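 active = ratio at least 3 SD above the weak peptide control, stable starting fluorescence, no direct agonism earlier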;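 also: compound followed by low BAM8-22 agonist challenge near EC20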
MrgX1 ant reconf: confirmation of human MrgX1 receptor antagonists | remaining BAM8-22 calcium response % of control (active compounds read low), % at 10 µM | shares compounds with MrgX1 antag | MrgX1-HEK293, BAM8-22 calcium flux, Fluo-4; active compounds read low | AID 602420 | hit rate 19% among 2,300;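 active = remaining agonist calcium response no higher than 100% minus 3 SD of agonist-only control wells, with starting fluorescence near control levels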;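 also: agonist BAM8-22 given at a near maximal EC90 to ECmax level; peak minus minimum fluorescence divided by baseline after agonist addition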
HEK293 Ca flux: counter-screen for MrgX1 antagonists: effect in parental HEK293 cells; AID 624111; fluorescence ratio F(max-min)/F0 at 10 µM; Fluo-4 calcium fluorescence, FDSS; shares compounds with MrgX1 antag; hit rate 2% among 4,000;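 active = duplicate-averaged calcium fluorescence ratio at least three times the standard deviation of buffer wells, a nonspecific response in parental cells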
HEK293 Ca counter: counter-screen for MrgX1 allosteric activators: effect in parental HEK293 cells | shares compounds with MrgX1 antag | parental HEK293 calcium flux, Fluo-4 fluorescence ratio; active compounds read high | fluorescence ratio F(max-min)/F0 at 10 µM | hit rate 0.4% among 4,000 | AID 624114;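 active = calcium fluorescence ratio, averaged over duplicates, at least 3 SD of the buffer-well ratio, meaning a nonspecific response in receptor-free cells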;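 also: untransfected parental HEK293 lacking MrgX1 used as counterscreen for MrgX1 allosteric activators; fluorescence change taken during the second addition on a kinetic imager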
HEK293 Ca cntr2: activity in parental HEK293 cells lacking MrgX1 receptor; Fluo-4 calcium fluorescence (FDSS); active compounds read high; shares compounds with MrgX1 antag; hit rate 8.7% among 4,000; fluorescence ratio F(max-min)/F0 at 10 µM;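 active = calcium fluorescence ratio at least three times the spread of buffer wells, meaning a non-specific response in parental cells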
* marks the source's active call; other numbers are inactive results; i = inactive; · = not tested or not shown. In the library only some 3.5% were active in any assay of this set; here they are far more common.

SMILES | RGS4 block | MrgX1 ag | MrgX1 PAM | MrgX1 antag | RGS4 pot | MrgX1 PAM conf | HEK293 Ca flux | HEK293 Ca counter | HEK293 Ca cntr2 | others
Cc1ccccc1NC(=O)c1sc2nc(N3CCOCC3)c3c(c2c1N)CCCC3 | i | i | 7.2* | i | i | i | i | i | i
COc1cc(NC(=O)C(Cc2ccccc2)n2cccc2)cc(OC)c1 (stereo not given) | i | i | 7.1* | i | i | i | i | i | i
Cc1cc(C)c(OCC(=O)Nc2ccccc2N2CCOCC2)c(C)c1 | i | i | 6.9* | i | i | i | i | i | i
CCCCC(=O)NC(=S)Nc1c(C)cc(Br)cc1C | i | i | 9.3* | i | i | i | i | i | i
C[C@@H](NC(=O)[C@@H]1Cc2ccccc2CN1)C(=O)NCc1ccco1 | i | i | i | i | i | · | · | · | ·
CCOC(=O)c1c(-c2ccccc2)oc2ccc(OCC)cc12 | i | i | i | i | i | · | · | · | ·
Cc1ccc(-c2csc(N/N=C/c3ccco3)n2)cc1 | i | i | i | i | i | · | · | · | ·
CCC(C)(C)c1ccc(OC(=O)c2cccnc2Cl)cc1 | i | i | i | i | i | · | · | · | ·
CCOC(=O)c1ccc(NC(=S)NCCCN2CCCC2=O)cc1 | i | i | 8.6* | i | i | i | i | i | i
Cn1c(=O)c2c(nc(N3CCCCCC3)n2CCSc2nc3ccccc3o2)n(C)c1=O | i | i | 7.1* | i | i | i | i | i | i
N#C/C(=C/c1ccccc1)C(=O)NCc1ccccc1 | i | i | i | i | i | · | · | · | ·
Cc1ccc(OCCC(=O)OC(C)C(=O)Nc2ccc(Cl)cn2)cc1 (stereo not given) | i | i | i | i | i | · | · | · | ·
COc1ccc(CCNC(=O)CCc2ccccc2)cc1OC | i | i | 7.5* | i | i | i | i | i | i
COc1cccc(S(=O)(=O)Nc2cccc(C(=O)N3CCCC3)c2)c1 | i | i | i | i | i | · | · | · | ·
NC(=O)C1CCN(C(=O)COCc2cc(-c3ccc4c(c3)OCO4)on2)CC1 | i | i | 17* | i | i | i | i | i | i
Cc1cc(C(=O)NCc2ccccc2Cl)n(-c2ccccc2)n1 | i | i | 9.3* | i | i | i | i | i | i
Cc1nn(-c2ccccc2)nc1C(=O)Nc1nnc(C(F)(F)F)s1 | i | i | 6.5* | i | i | i | i | i | 68*
O=S(=O)(Nc1nc2ccccc2s1)c1ccc(Cl)s1 | i | i | 9.1* | -5.3* | i | i | i | i | i | MrgX1 ant reconf=i
CN(CC(=O)Nc1ccccc1C(F)(F)F)C(=O)CSCc1ccccc1 | i | i | i | i | i | · | · | · | ·
COc1ccc2c(Cl)c(C(=O)N/N=C/c3ccc4c(c3)OCO4)sc2c1 | i | i | i | i | i | · | · | · | ·
CSc1ncccc1C(=O)NC1CC(C)(C)Cc2c1cnn2-c1ccccc1C (stereo not given) | i | i | 17* | i | i | i | i | i | i
Cc1ccc(C)c(N2CCN(C(=O)c3ccc(N4CCCC4=O)cc3)CC2)c1 | i | i | i | i | i | · | · | · | ·
CCCCCN(C(=O)CCC(=O)OCC(=O)c1c(C)cc(C)cc1C)c1c(N)n(CCCC)c(=O)[nH]c1=O | i | i | i | i | i | · | · | · | ·
CC1(C)CC(=O)c2sc(NC(=O)C3COc4ccccc4O3)nc2C1 (stereo not given) | i | i | 9.4* | i | i | i | i | i | i
CC[C@H](C)Cc1cn([C@@H](CCCN=C(N)N)C(=O)NCCCCCCCCCCC(=O)N2CCNCC2)nn1 | · | i | i | i | · | · | · | · | ·
SMILES | RGS4 block | MrgX1 ag | MrgX1 PAM | MrgX1 antag | RGS4 pot | MrgX1 PAM conf | HEK293 Ca flux | HEK293 Ca counter | HEK293 Ca cntr2 | others
COc1ccc(C=C2C(=O)c3ccccc3C2=O)cc1O | i | i | i | i | i | · | · | · | ·
CC(=O)Nc1ccc(OCC(O)Cn2cncn2)cc1 (stereo not given) | i | i | i | i | i | · | · | · | ·
Cc1ccc(-c2cc(-c3ccccc3O)nc(N/N=C/c3cccnc3)n2)cc1 | i | i | i | i | i | · | · | · | ·
O=C(COC(=O)C12CC3CC(CC(C3)C1)C2)Nc1ccccc1F | i | i | 13* | i | i | i | i | i | i
COC(=O)C1CCN(c2cc(Cl)nc(N)n2)CC1 | i | i | 8.1* | i | i | i | i | i | i
Cc1ccc(OCC(=O)Nc2nnc(S(=O)(=O)N3CCC(C)CC3)s2)cc1 | i | i | i | i | i | · | · | · | ·
Cc1ccc(/C=N/NC(=O)c2nnn(-c3nonc3N)c2CSc2ccc(Cl)cc2)o1 | i | i | i | i | i | · | · | · | ·
O=C(/C=C/c1ccc([N+](=O)[O-])s1)N1CCCCC1 | i | i | i | i | i | · | · | · | ·
O=C(COC(=O)C12CC3CC(CC(O)(C3)C1)C2)Nc1ccccc1OC(F)F | i | i | i | i | i | · | · | · | ·
Cc1ccc(C(=O)Nc2ccc(S(=O)(=O)N3CCc4ccccc4C3)cc2)o1 | i | i | i | i | i | · | · | · | ·
Cc1cccn2c(=O)nc(SCC(=O)N3CCN(c4ccccc4)CC3)nc12 | i | i | i | i | i | · | · | · | ·
